Laboratory results from ChEMBL document CHEMBL4689842, “EUbOPEN Chemogenomics Library wave 1” (2021).

Test system: HEK-293T
Assay: Multiplex assay against HEK293T;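 as to Population Tubulin-Different-Phenotype (%): share of the cells with healthy nuclei that show this phenotype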
Assay type: toxicity, cell-based
Details: human
Method in brief: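 Cells stained live at seeding with Hoechst33342, BioTracker Green Microtubule Cytoskeleton Dye, MitoTracker Red and Annexin V Alexa Fluor 680 were imaged on a CQ1 microscope at 37°C and 5% CO2 after compound addition. Their classification by CellPathfinder machine-learning gating ran from Hoechst high-intensity objects versus normal cells, to healthy, pyknosed or fragmented nuclei among normal cells, to mitotic or apoptotic among pyknosed cells. Tubulin, mitochondrial-mass and membrane-permeability phenotypes are per cents of healthy-nucleus cells.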

[1] = 12 h, 1 µM, compound concentration 1 uM, replicate 1
[2] = 12 h, 1 µM, compound concentration 1 uM, replicate 2
[3] = 12 h, 10 µM, compound concentration 10 uM, replicate 1
[4] = 12 h, 10 µM, compound concentration 10 uM, replicate 2
[5] = 24 h, 1 µM, compound concentration 1 uM, replicate 1
[6] = 24 h, 1 µM, compound concentration 1 uM, replicate 2
[7] = 24 h, 10 µM, compound concentration 10 uM, replicate 1
[8] = 24 h, 10 µM, compound concentration 10 uM, replicate 2
[9] = 48 h, 1 µM, compound concentration 1 uM, replicate 1
[10] = 48 h, 1 µM, compound concentration 1 uM, replicate 2
[11] = 48 h, 10 µM, compound concentration 10 uM, replicate 1
[12] = 48 h, 10 µM, compound concentration 10 uM, replicate 2

Compound: C=CC(=O)Nc1ccc2ncnc(Nc3ccc(OCc4cccc(F)c4)c(Cl)c3)c2c1.Cc1ccc(S(=O)(=O)O)cc1
- Population Apoptotic (%) [1]: 52%
- Population Fragmented Nuclei (%) [1]: 11%
- Population Healthy Nuclei (%) [1]: 38%
- Population Hoechst High Intensity Objects (%) [1]: 11%
- Population Mitochondria Different-Phenotype (%) [1]: 75%
- Population Mitotic Cells (%) [1]: 47%
- Population Normal (%) [1]: 88%
- Population Pyknosed Nuclei (%) [1]: 49%
- Population Tubulin-Different-Phenotype (%) [1]: 39%
- Total Cell Count [1]: 304
- Population Apoptotic (%) [2]: 11%
- Population Fragmented Nuclei (%) [2]: 6%
- Population Healthy Nuclei (%) [2]: 45%
- Population Hoechst High Intensity Objects (%) [2]: 2%
- Population Membrane Permeable-Phenotype (%) [2]: 5%
- Population Mitochondria Different-Phenotype (%) [2]: 26%
- Population Mitotic Cells (%) [2]: 88%
- Population Normal (%) [2]: 97%
- Population Pyknosed Nuclei (%) [2]: 47%
- Population Tubulin-Different-Phenotype (%) [2]: 24%
- Total Cell Count [2]: 226
- Population Apoptotic (%) [3]: 51%
- Population Fragmented Nuclei (%) [3]: 10%
- Population Healthy Nuclei (%) [3]: 38%
- Population Hoechst High Intensity Objects (%) [3]: 12%
- Population Membrane Permeable-Phenotype (%) [3]: 2%
- Population Mitochondria Different-Phenotype (%) [3]: 82%
- Population Mitotic Cells (%) [3]: 48%
- Population Normal (%) [3]: 87%
- Population Pyknosed Nuclei (%) [3]: 51%
- Population Tubulin-Different-Phenotype (%) [3]: 44%
- Total Cell Count [3]: 267
- Population Apoptotic (%) [4]: 49%
- Population Fragmented Nuclei (%) [4]: 22%
- Population Healthy Nuclei (%) [4]: 21%
- Population Hoechst High Intensity Objects (%) [4]: 8%
- Population Membrane Permeable-Phenotype (%) [4]: 0%
- Population Mitochondria Different-Phenotype (%) [4]: 27%
- Population Mitotic Cells (%) [4]: 50%
- Population Normal (%) [4]: 91%
- Population Pyknosed Nuclei (%) [4]: 56%
- Population Tubulin-Different-Phenotype (%) [4]: 27%
- Total Cell Count [4]: 184
- Population Apoptotic (%) [5]: 45%
- Population Fragmented Nuclei (%) [5]: 11%
- Population Healthy Nuclei (%) [5]: 41%
- Population Hoechst High Intensity Objects (%) [5]: 15%
- Population Membrane Permeable-Phenotype (%) [5]: 3%
- Population Mitochondria Different-Phenotype (%) [5]: 61%
- Population Mitotic Cells (%) [5]: 54%
- Population Normal (%) [5]: 84%
- Population Pyknosed Nuclei (%) [5]: 47%
- Population Tubulin-Different-Phenotype (%) [5]: 39%
- Total Cell Count [5]: 351
- Population Apoptotic (%) [6]: 16%
- Population Fragmented Nuclei (%) [6]: 7%
- Population Healthy Nuclei (%) [6]: 63%
- Population Hoechst High Intensity Objects (%) [6]: 2%
- Population Membrane Permeable-Phenotype (%) [6]: 10%
- Population Mitochondria Different-Phenotype (%) [6]: 19%
- Population Mitotic Cells (%) [6]: 83%
- Population Normal (%) [6]: 97%
- Population Pyknosed Nuclei (%) [6]: 28%
- Population Tubulin-Different-Phenotype (%) [6]: 30%
- Total Cell Count [6]: 279
- Population Apoptotic (%) [7]: 56%
- Population Fragmented Nuclei (%) [7]: 11%
- Population Healthy Nuclei (%) [7]: 41%
- Population Hoechst High Intensity Objects (%) [7]: 16%
- Population Mitochondria Different-Phenotype (%) [7]: 78%
- Population Mitotic Cells (%) [7]: 43%
- Population Normal (%) [7]: 83%
- Population Pyknosed Nuclei (%) [7]: 47%
- Population Tubulin-Different-Phenotype (%) [7]: 48%
- Total Cell Count [7]: 262
- Population Apoptotic (%) [8]: 48%
- Population Fragmented Nuclei (%) [8]: 17%
- Population Healthy Nuclei (%) [8]: 30%
- Population Hoechst High Intensity Objects (%) [8]: 9%
- Population Membrane Permeable-Phenotype (%) [8]: 2%
- Population Mitochondria Different-Phenotype (%) [8]: 50%
- Population Mitotic Cells (%) [8]: 51%
- Population Normal (%) [8]: 90%
- Population Pyknosed Nuclei (%) [8]: 52%
- Population Tubulin-Different-Phenotype (%) [8]: 45%
- Total Cell Count [8]: 161
- Population Apoptotic (%) [9]: 44%
- Population Fragmented Nuclei (%) [9]: 15%
- Population Healthy Nuclei (%) [9]: 47%
- Population Hoechst High Intensity Objects (%) [9]: 13%
- Population Membrane Permeable-Phenotype (%) [9]: 4%
- Population Mitochondria Different-Phenotype (%) [9]: 32%
- Population Mitotic Cells (%) [9]: 55%
- Population Normal (%) [9]: 86%
- Population Pyknosed Nuclei (%) [9]: 37%
- Population Tubulin-Different-Phenotype (%) [9]: 32%
- Total Cell Count [9]: 430
- Population Apoptotic (%) [10]: 4%
- Population Fragmented Nuclei (%) [10]: 6%
- Population Healthy Nuclei (%) [10]: 83%
- Population Hoechst High Intensity Objects (%) [10]: 2%
- Population Membrane Permeable-Phenotype (%) [10]: 11%
- Population Mitochondria Different-Phenotype (%) [10]: 4%
- Population Mitotic Cells (%) [10]: 96%
- Population Normal (%) [10]: 97%
- Population Pyknosed Nuclei (%) [10]: 10%
- Population Tubulin-Different-Phenotype (%) [10]: 23%
- Total Cell Count [10]: 512
- Population Apoptotic (%) [11]: 51%
- Population Fragmented Nuclei (%) [11]: 16%
- Population Healthy Nuclei (%) [11]: 48%
- Population Hoechst High Intensity Objects (%) [11]: 12%
- Population Membrane Permeable-Phenotype (%) [11]: 5%
- Population Mitochondria Different-Phenotype (%) [11]: 46%
- Population Mitotic Cells (%) [11]: 48%
- Population Normal (%) [11]: 87%
- Population Pyknosed Nuclei (%) [11]: 35%
- Population Tubulin-Different-Phenotype (%) [11]: 38%
- Total Cell Count [11]: 339
- Population Apoptotic (%) [12]: 60%
- Population Fragmented Nuclei (%) [12]: 13%
- Population Healthy Nuclei (%) [12]: 53%
- Population Hoechst High Intensity Objects (%) [12]: 10%
- Population Membrane Permeable-Phenotype (%) [12]: 8%
- Population Mitochondria Different-Phenotype (%) [12]: 22%
- Population Mitotic Cells (%) [12]: 40%
- Population Normal (%) [12]: 89%
- Population Pyknosed Nuclei (%) [12]: 32%
- Population Tubulin-Different-Phenotype (%) [12]: 46%
- Total Cell Count [12]: 187
